Active and inactive are the calls of the source. The calls are words filed in the database; no cut-off is given here.
How the values were obtained:
[1] = target: T1, Transient receptor potential cation channel subfamily V member 2 (Homo sapiens, UniProt Q9Y5S1); experiment: Antagonist activity at TRPV2 (unknown origin)
T1 sequence (Q9Y5S1 whole entry): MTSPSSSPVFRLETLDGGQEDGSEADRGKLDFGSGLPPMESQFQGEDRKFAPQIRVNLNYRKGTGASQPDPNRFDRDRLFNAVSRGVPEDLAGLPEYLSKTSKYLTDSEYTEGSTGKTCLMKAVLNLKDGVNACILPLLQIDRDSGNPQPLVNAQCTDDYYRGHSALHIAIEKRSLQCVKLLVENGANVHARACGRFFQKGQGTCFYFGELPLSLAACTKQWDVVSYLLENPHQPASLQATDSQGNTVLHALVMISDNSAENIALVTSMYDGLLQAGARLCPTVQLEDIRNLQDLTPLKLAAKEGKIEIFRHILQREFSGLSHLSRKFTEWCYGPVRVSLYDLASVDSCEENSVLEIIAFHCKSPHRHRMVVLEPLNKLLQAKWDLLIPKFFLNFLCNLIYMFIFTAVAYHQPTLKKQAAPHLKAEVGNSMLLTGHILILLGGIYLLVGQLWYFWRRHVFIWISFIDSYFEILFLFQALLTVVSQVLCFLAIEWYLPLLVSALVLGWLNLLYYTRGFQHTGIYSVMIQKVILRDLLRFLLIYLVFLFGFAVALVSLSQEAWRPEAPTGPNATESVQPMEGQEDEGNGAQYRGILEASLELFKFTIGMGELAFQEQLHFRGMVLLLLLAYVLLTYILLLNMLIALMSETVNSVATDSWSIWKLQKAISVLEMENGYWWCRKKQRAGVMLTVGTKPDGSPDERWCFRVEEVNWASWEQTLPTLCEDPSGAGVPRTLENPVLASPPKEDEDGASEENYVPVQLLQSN
Summary of the method: (§1)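 Whole-cell voltage clamp of transiently transfected HEK293T cells co-expressing GFP, recorded 36-96 h post-transfection. Hold -60 mV; pipettes 3-7 MΩ. Bath 165 mM NaCl, 10 mM HEPES pH 7.3; pipette 140 mM KCl, 10 mM HEPES pH 7.3. Room temperature (~25 °C). IC50 from Hill fits of I/I0, the current ratio after vs before inhibitor; mean ± SEM.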

Mus musculus [2] = experiment: Antagonist activity at mouse TRPV2/LPAR1 expressed in LPA-stimulated HEK293T cells assessed as inhibition of 2-APB evoked currents at 10 uM dosed 3 mins after LPA stimulation by whole-cell patch clamp assay; summary of the method: as §1
Mus musculus [3] = experiment: Antagonist activity at mouse TRPV2/LPAR1 expressed in LPA-stimulated HEK293T cells assessed as inhibition of 2-APB evoked currents at 1 uM dosed 3 mins after LPA stimulation by whole-cell patch clamp assay; summary of the method: as §1
[4] = target: T2, Transient receptor potential cation channel subfamily V member 2 (Mus musculus) (UniProt Q9WTR1); experiment: Antagonist activity at mouse TRPV2 expressed in HEK293T cells assessed as inhibition of 2-APB evoked currents at -60 mV holding potential by whole-cell patch clamp assay; type: cell-based; summary of the method: as §1
T2 sequence (whole entry): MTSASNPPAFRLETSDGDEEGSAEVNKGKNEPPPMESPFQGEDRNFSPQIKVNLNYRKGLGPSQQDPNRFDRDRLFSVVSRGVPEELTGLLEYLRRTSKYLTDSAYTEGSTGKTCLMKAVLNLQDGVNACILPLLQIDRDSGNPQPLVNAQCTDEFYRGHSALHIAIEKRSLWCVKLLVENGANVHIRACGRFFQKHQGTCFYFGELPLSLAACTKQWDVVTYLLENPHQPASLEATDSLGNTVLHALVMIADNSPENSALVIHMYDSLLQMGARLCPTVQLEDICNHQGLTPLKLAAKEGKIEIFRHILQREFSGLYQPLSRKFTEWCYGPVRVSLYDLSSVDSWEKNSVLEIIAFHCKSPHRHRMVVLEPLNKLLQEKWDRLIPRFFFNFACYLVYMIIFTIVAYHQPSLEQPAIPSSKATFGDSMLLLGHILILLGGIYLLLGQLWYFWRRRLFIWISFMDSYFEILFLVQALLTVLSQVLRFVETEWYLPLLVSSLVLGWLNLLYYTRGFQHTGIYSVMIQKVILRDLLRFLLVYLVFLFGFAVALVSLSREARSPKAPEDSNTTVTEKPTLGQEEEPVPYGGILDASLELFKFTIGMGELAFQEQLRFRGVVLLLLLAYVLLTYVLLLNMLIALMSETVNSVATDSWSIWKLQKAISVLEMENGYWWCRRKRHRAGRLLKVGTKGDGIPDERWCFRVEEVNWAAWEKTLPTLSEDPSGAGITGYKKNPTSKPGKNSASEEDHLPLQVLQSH

[5] = target: T2, Transient receptor potential cation channel subfamily V member 2 (Mus musculus); experiment: Inhibition of mouse TRPV2 expressed in HEK293T cells assessed as inhibition of 2-APB evoked currents at 10 uM at -60 mV holding potential by whole-cell patch clamp assay; type: cell-based; summary of the method: as §1

SMILES: COc1ccc(/C=C/C(=O)Nc2ccccc2C(=O)O)cc1OC [TRANILAST]
- IC50 [1]: > 10 µM

SMILES: Cc1noc(-c2ccc(-c3ccc(CC(=O)O)cc3)cc2)c1NC(=O)O[C@H](C)c1ccccc1Cl
- inhibition (Mus musculus [2]): Active
- inhibition (Mus musculus [3]): Active

SMILES: CN1CCN(c2cc(C(F)(F)F)nc(SCCC(=O)NCc3ccco3)n2)CC1
- inhibition [4]: Dose-dependent effect

SMILES: COc1ccc(-c2cc(C(F)(F)F)nc(SCCC(=O)NCc3ccco3)n2)cc1
- inhibition [5]: Active
- inhibition [4]: Dose-dependent effect
